Source: ChEMBL document CHEMBL1147607, “Side-chain length is important for shogaols in protecting neuronal cells from beta-amyloid insult” (2004)

Assays:
[1] = system: PC-12; test: Effective dose to protect PC12 cells from beta-Amyloid (BA) insult was determined using MTT reduction assay; format: functional; details: Rattus norvegicus, read-out: ED50 (the source's name)
In short: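 PC12 cells in high-glucose DMEM with 10% horse serum, 5% fetal calf serum and 1% penicillin/streptomycin were plated overnight. They were then co-incubated 24 h with βA(1-42) (DMSO stock) and test compound at five concentrations, final DMSO <1%. MTT was added for 1 h at 37 °C, then lysing buffer overnight at 37 °C, and OD read at 570 nm. Viability was referenced to DMSO-only and βA-only wells. ED50 came from dose–response curves; curcumin was the positive control.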

[2] = system: IMR-32; test: Effective dose to protect IMR-32 cells from beta-Amyloid (BA) insult was determined using MTT reduction assay; format: functional; details: Homo sapiens, read-out: ED50 (the source's name)
In short: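 IMR-32 human neuroblastoma cells in Minimum Essential Medium with Earle's salts and L-glutamine, 10% fetal bovine serum and 1% penicillin/streptomycin were run as in the PC12 protocol. Cells were co-exposed 24 h to βA(1-42) and test compound at five concentrations, final DMSO <1%. MTT was reduced for 1 h at 37 °C, then lysed overnight, with OD read at 570 nm. ED50 came from dose–response curves.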

SMILES | EC50 [1] [µM] | EC50 [2] [µM]
CCCCCC/C=C/C(=O)CCc1ccc(O)c(OC)c1 | 8.6 | 12
CCCCCCCCC/C=C/C(=O)CCc1ccc(O)c(OC)c1 | 1.8 | 3.3
CCCCCCCC/C=C/C(=O)CCc1ccc(O)c(OC)c1 | 4.4 | 6.2
CCCC/C=C/C(=O)CCc1ccc(O)c(OC)c1 | 29 | 37.4
CCCCCCCCCCC/C=C/C(=O)CCc1ccc(O)c(OC)c1 | 0.2 | 0.5
CCCCCCC/C=C/C(=O)CCc1ccc(O)c(OC)c1 | 5.9 | 8.8
CCC/C=C/C(=O)CCc1ccc(O)c(OC)c1 | 45.9 | 61.2
CCCCCCCCCC/C=C/C(=O)CCc1ccc(O)c(OC)c1 | 0.5 | 1.4
COc1cc(/C=C/C(=O)CC(=O)/C=C/c2ccc(O)c(OC)c2)ccc1O [CURCUMIN] | 17.1 | 23.9
CCCCC/C=C/C(=O)CCc1ccc(O)c(OC)c1 [SHOGAOL] | 16.3 | 24.2
COc1cc(CCC(C)=O)ccc1O [ZINGERONE] | > 129 | > 129
